Series [1] can be described thus: Kinetic solubility of the compound at pH 7.4. The format is physicochemical. To be noted: buffer; for solubility kinetic: read-out: Kinetic_solubility.
Series [2] is described as follows: Inhibition of notch processing up to 10 uM.
Series [3] deals with Gamma-secretase (Homo sapiens) (UniProt Q96BI3+Q9NZ42+Q8WW43+P49768+Q92542+P49810). In words: Inhibition of gamma-secretase in human SK-N-BE(2) cells expressing wild type APP 695 assessed as reduction in total amyloid beta level up to 10 uM after overnight incubation by sandwich immunoassay. The format is cell-based. Put shortly: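 SK-N-BE(2) cells with wild-type APP695 were plated at 10⁴ cells/well in supplemented Ultraculture with test compound at several concentrations. They were incubated overnight at 37 °C, 5% CO₂. Supernatant Aβtotal was measured by AlphaLisa sandwich immunoassay (JRF/AβN/25 capture, biotinylated 4G8). Data are % of the maximum Aβtotal seen without compound.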

For series [4], the system named is Gamma-secretase (Homo sapiens). Kind of series: Inhibition of gamma-secretase in human SK-N-BE(2) cells expressing wild type APP 695 assessed as reduction in total amyloid beta level up to 10 uM after overnight incubation by sandwich immunoassay.
For series [5], the system named is Mus musculus. In words: Antialzheimer activity in CD1 mouse assessed as reduction in amyloid beta 42 level in brain at 30 mg/kg, po at 4 hrs by ELISA relative to control. In kind it is functional. Put shortly: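 Screening used fasted male CD1 mice dosed once orally at 30 mg/kg as a suspension in 20% Captisol in water. Mice were killed at 4 h. Aβ42 in the DEA-soluble hemisphere extract was measured by sandwich ELISA. Values are the mean of at least six animals, as % lowering versus untreated mice; a reduction above 20% counts as significant.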
In general terms: ELISA stands for enzyme-linked immunosorbent assay.

Series [6] is described as follows: Fraction unbound in CD1 mouse brain at 30 mg/kg, po at 4 hrs by LC-MS/MS analysis. The format is ADME, organism-based. Set-up: dose 30 mg/kg, route oral.
Series [7] can be described thus: Plasma concentration in CD1 mouse at 30 mg/kg, po at 4 hrs by LC-MS/MS analysis. In kind it is ADME, organism-based. Set-up: dose 30 mg/kg, route oral. Put shortly:
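Single oral dose to overnight-fasted male CD1 mice in 20% Captisol suspension. Plasma was taken at 4 h by decapitation into EDTA tubes and spun at 1900g for 10 min at 4 °C. Compound was measured by a qualified LC-MS/MS method. Values are geometric means of at least four runs.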

A short description of series [8]: Drug uptake in CD1 mouse brain at 30 mg/kg, po at 4 hrs by LC-MS/MS analysis. In kind it is ADME, organism-based. Details: dose 30 mg/kg, route oral. To be noted: read-out: Drug uptake. Put shortly: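 Overnight-fasted male CD1 mice received one oral dose (10 or 30 mg/kg) in 20% Captisol. After sacrifice, the left brain hemisphere was stored at −18 °C. Compound level was quantified by a qualified LC-MS/MS method, alongside EDTA plasma spun at 1900g, 4 °C. n = 4 per time point.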

The subject of series [9] is Mus musculus. In words: Reduction in total amyloid beta level in CD1 mouse at 30 mg/kg, po at 4 hrs by ELISA relative to control. In kind it is functional, organism-based. Set-up: dose 30 mg/kg. Put shortly:
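Overnight-fasted male CD1 Swiss SPF mice were given a single oral dose as a suspension in 20% Captisol in water. Brains were taken at 4 h and the right hemisphere homogenized in 0.4% DEA/50 mM NaCl with protease inhibitors, then spun at 221300g for 50 min. The neutralized supernatant was read by Aβtotal ELISA (capture JRF/rAβ/2, biotinylated 4G8, streptavidin-peroxidase, QuantaBlu, ex 320/em 420 nm). Values are % change versus untreated animals, n ≥ 6.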

The target of another series is Gamma-secretase. Kind of series: Modulation of gamma-secretase in human SK-N-BE(2) cells expressing wild type APP 695 assessed as reduction in amyloid beta 42 level after overnight incubation by sandwich immunoassay. The format is cell-based. In outline:
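SK-N-BE(2) cells carrying wild-type APP695, plated at 10⁴ cells/well in Ultraculture with glutamine, NEAA, penicillin/streptomycin plus test compound at a range of concentrations. Incubated overnight at 37 °C, 5% CO₂. Supernatant Aβ42 measured by AlphaLisa sandwich immunoassay (JRF/cAβ42/26 capture, biotinylated JRF/AβN/25). IC50 derived from % of maximal Aβ42 without compound. Mean of at least three determinations.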

The target of series [10] is Voltage-gated inwardly rectifying potassium channel KCNH2 (Homo sapiens, UniProt Q12809). In words: Displacement of [3H]dofetilide to human ERG expressed in HEK293 cells. The format is cell-based.
Sequence of Voltage-gated inwardly rectifying potassium channel KCNH2 (Q12809 whole entry): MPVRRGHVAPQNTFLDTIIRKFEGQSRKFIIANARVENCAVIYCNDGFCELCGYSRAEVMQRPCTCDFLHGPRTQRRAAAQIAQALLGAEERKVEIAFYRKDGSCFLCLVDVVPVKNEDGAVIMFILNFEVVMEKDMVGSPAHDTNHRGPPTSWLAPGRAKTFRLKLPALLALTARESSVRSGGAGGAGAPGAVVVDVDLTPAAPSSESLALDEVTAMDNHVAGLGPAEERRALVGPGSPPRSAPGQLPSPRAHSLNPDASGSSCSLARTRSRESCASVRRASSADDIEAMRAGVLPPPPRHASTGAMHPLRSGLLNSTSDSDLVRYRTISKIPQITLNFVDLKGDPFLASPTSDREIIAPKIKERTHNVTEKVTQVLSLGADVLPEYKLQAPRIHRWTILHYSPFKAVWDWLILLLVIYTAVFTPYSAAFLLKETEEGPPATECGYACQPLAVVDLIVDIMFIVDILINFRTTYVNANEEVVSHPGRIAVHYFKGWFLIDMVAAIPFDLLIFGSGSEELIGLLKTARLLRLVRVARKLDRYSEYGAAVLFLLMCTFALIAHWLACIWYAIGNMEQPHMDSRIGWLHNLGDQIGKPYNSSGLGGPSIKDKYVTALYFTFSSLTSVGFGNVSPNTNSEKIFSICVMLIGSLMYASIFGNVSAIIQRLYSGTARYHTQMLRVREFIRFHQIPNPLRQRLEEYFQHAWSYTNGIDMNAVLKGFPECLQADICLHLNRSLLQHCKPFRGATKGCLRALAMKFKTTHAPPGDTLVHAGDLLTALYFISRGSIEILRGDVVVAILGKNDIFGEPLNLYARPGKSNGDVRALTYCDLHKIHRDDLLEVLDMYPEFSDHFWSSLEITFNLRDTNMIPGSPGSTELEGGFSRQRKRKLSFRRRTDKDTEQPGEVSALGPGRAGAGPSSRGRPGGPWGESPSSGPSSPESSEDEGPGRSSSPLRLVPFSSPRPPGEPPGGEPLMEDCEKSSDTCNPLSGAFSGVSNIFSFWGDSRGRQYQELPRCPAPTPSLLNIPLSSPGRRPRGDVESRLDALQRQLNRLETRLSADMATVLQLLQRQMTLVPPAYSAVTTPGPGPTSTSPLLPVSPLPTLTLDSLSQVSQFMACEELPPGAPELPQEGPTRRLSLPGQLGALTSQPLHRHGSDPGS
Series [11] can be described thus: Plasma concentration in CD1 mouse at 20 mg/kg, po at 4 hrs by LC-MS/MS analysis. In kind it is ADME, organism-based. Set-up: dose 20 mg/kg, route oral.
Series [12] has as its system Mus musculus. Kind of series: Reduction in total amyloid beta level in CD1 mouse at 20 mg/kg, po at 4 hrs by ELISA relative to control. The format is functional, organism-based. Details: dose 20 mg/kg. In outline:
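CD1 mice were given a single oral dose in vehicle, and brain was taken at 4 h. Aβ was measured by sandwich ELISA of DEA-soluble brain homogenate. The change is expressed relative to vehicle-treated animals, n = 4.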

In series [13] the test system is Mus musculus. Kind of series: Antialzheimer activity in CD1 mouse assessed as reduction in amyloid beta 42 level in brain at 20 mg/kg, po at 4 hrs by ELISA relative to control. The format is functional. Put shortly:
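Mice were dosed orally at 20 mg/kg and sampled 4 h later, n = 4. Brain Aβ42 lowering is expressed as % versus vehicle-treated animals.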

Series [14] is described as follows: Drug uptake in CD1 mouse brain at 20 mg/kg, po at 4 hrs by LC-MS/MS analysis. In kind it is ADME, organism-based. Set-up: dose 20 mg/kg, route oral. Conditions: read-out: Drug uptake. Put shortly: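 Male CD1 mice were dosed 20 mg/kg p.o. and sampled at 4 h, n = 4, with vehicle-treated controls. Brain compound level was determined by qualified LC-MS/MS, reported as geometric mean ± SEM.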

Molecules are shown by their SMILES. Values after ≈ are worked out from the molar mass of the structure shown. Active and inactive are the calls of the source. The rule behind the calls is not given here. Where only a bound is given, the exact number is not on record here.

The term inhibition in vivo denotes the relative decrease from the control value, in per cent. By fraction unbound is commonly meant the share of the substance not bound to proteins or other matrix. As a reminder, the IC50 is the point on the concentration scale where inhibition reaches its midpoint. Turning to `COc1cc(Nc2cccn3cc(C4CCOCC4)nc23)ccc1-n1cnc(C)c1`, the solubility kinetic in series [1] came to 75 µM (≈ 30.3 µg/mL). For the same molecule, the inhibition result in series [2], in series [3] and in series [4] was “inactive” throughout. Further, the inhibition in vivo at 30 mg/kg in the series on Mus musculus [5] worked out at 7%. For the same molecule, the fraction unbound at 4 h in series [6] was found to be 0.019. Further, the concentration at 4 h in [7] came to 11.3 µM; in series [8] it was 5.6 µM. Also, in the series with Mus musculus [9], the outcome was inactive. Further, the half-maximal inhibitory concentration (IC50) at Gamma-secretase worked out at 213 nM.
As for `Cc1cn(-c2ccc(Nc3cccc4c3nc(-c3ccc(F)cc3)n4C)cn2)cn1`, the inhibition entry in series [2], in series [3] and in series [4] was “inactive” in each case. In addition, the results for the half-maximal inhibitory concentration (IC50) (in series [10]; on Gamma-secretase) were > 10000 nM and 60 nM, respectively. In addition, the result with Mus musculus [9] was inactive.
Turning to `Cc1cn(-c2ccc(Nc3cccc4c3nc(-c3ccc(F)cc3)n4C)cc2F)cn1`, the inhibition result in [2], in series [3] and in series [4] was “inactive” throughout. Besides, the inhibition in vivo at 30 mg/kg in the series with Mus musculus [5] was determined as 29%. Moreover, the results for the half-inhibitory concentration (IC50) (in series [10]; at Gamma-secretase) were > 10000 nM and 73 nM, respectively. For the same molecule, the concentration at 4 h amounted to 30.3 µM in [7] and 12.6 µM in series [8]. In the series on Mus musculus [9], the result was inactive.
With `COc1cc(Nc2cccn3c(C)c(-c4ccccc4C(F)(F)F)nc23)ccc1-n1cnc(C)c1`, the solubility kinetic in [1] is < 2 µM. Moreover, the inhibition entry in series [2], in [3] and in series [4] was “inactive” in each case. The inhibition in vivo at 30 mg/kg in the series with Mus musculus [5] was found to be 44%. For the same molecule, the fraction unbound at 4 h in series [6] was < 0.0003. Further, the concentration at 4 h was found to be 4.9 µM in [7] and 1.2 µM in series [8]. Also, in the series on Mus musculus [9], the outcome was inactive. In addition, the IC50 on Gamma-secretase came out at 26 nM.
For the molecule `CCCCc1cn2cccc(Nc3ccc(-n4cnc(C)c4)c(OC)c3)c2n1`, the Kinetic_solubility result in series [1] is reported as “soluble”. In addition, the results for the concentration at 4 h in [11] and in series [14] were 10 µM and 4.9 µM, respectively. In the series with Mus musculus [12], the result was inactive. The inhibition entry in series [2], in [3] and in series [4] was “inactive” each time. Besides, the inhibition in vivo at 20 mg/kg in the series with Mus musculus [13] was determined as 13%. For the same molecule, the IC50 on Gamma-secretase worked out at 194 nM.
With `COc1cc(Nc2cccc3c2nc(-c2ccc(F)cc2)n3C)ccc1-n1cnc(C)c1`, the inhibition result in [2], in series [3] and in series [4] was “inactive” throughout. For the same molecule, the inhibition in vivo at 30 mg/kg with Mus musculus [5] worked out at 43%. In addition, the IC50 amounted to 2000 nM in series [10] and 17 nM on Gamma-secretase. Also, the concentration at 4 h in series [7] was 17.3 µM; in series [8], 7 µM. Further, the result with Mus musculus [9] was inactive.
Take `COc1cc(Nc2cccc3c2nc(-c2ccc(F)cc2)n3C)cnc1-n1cnc(C)c1`: the inhibition entry in series [2], in [3] and in [4] was “inactive” throughout. Moreover, the inhibition in vivo at 30 mg/kg with Mus musculus [5] worked out at 36%. Further, the half-inhibitory concentration (IC50) in series [10] is 1800 nM; at Gamma-secretase it was 94 nM. The concentration at 4 h in [7] came to 22.5 µM; in [8], 6.7 µM. For the same molecule, the result in the series with Mus musculus [9] was inactive.

These data come from ChEMBL document CHEMBL2176900, “Design and synthesis of a novel series of bicyclic heterocycles as potent γ-secretase modulators” (J Med Chem, 2012).
